A short description of experiment [1]: inhibitors of TNFa-induced NFkB p65 translocation, primary screen, imaging, HUVEC, MLSMR starter and 10KST1 sets (AID 438;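 active = inhibition above 20% together with a positive visual image hit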;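 note: compound added about 3h40 before a 20 min TNFalpha stimulation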;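 for inhibition: signal is the nuclear over cytoplasmic p65 intensity ratio per well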). The conditions noted are these: HUVEC TNFa-induced p65 nuclear translocation; cell count: measured here: nuclei count (cytotoxicity indicator), at 2.08 µM; inhibition: at 2 µM, stronger effect = higher value, 0% TNFa-plus-vehicle, 100% no-TNFa wells.

The nature of experiment [2]: inhibitors of mutant huntingtin aggregation, primary screen, imaging, exon1htt(103Q)mCFP cells, high-content imaging (AID 483;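 active = visual image review flags a hit and inhibition of aggregation exceeds 20%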;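 note: compound exposure lasted 3 days before fixation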;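 for nuclei count: percent of the per-plate median nuclei count of sample wells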). The following applies: exon1htt(103Q)mCFP cell line, aggregate imaging, at 2 µM; inhibition of aggregation: stronger effect = higher value; nuclei count: measured here: cell count, toxicity.
Experiment [3] in a line: inhibitors of E-selectin induction by TNFa, primary screen, imaging, HUVEC, immunofluorescence, MLSMR starter and 10KST1 sets (AID 487;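 active = visually confirmed hit in the image check and inhibition above 20%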;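 for inhibition: signal is fraction of cell area covered by stained E-selectin grains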;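 for nuclei count: 100% = median nuclei count of all wells on the same plate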). The following applies: HUVEC TNFalpha-induced E-selectin immunofluorescence imaging, at 2 µM; inhibition: stronger effect = higher value; nuclei count: measured here: cell number, toxicity.
Experiment [4] concerns the target Voltage-gated potassium channel subunit beta-2 (Rattus norvegicus) (UniProt P62483). As to the kind of experiment: KvBeta enzyme negative modulators, primary screen, biochemical, NADPH fluorescence (AID 622;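 active = fluorescence slope higher than the sample average by over 3 SD, cut at about -0.22 in these data, passing the limit was not always enough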;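 note: slope of raw intensity against log time taken from 70 to 1610 s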). The conditions noted are these: recombinant KvBeta, 4-cyanobenzaldehyde reduction, at 10 µM, stronger effect = higher value.
For experiment [5] the target is unchanged. Put plainly: KvBeta positive modulators, primary screen, biochemical, NADPH fluorescence (AID 623;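 active = NADPH fluorescence slope more negative than the mean of all samples by about 3 SD, 99.7% confidence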;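 note: fluorescence intensity change per second fitted from 20 to 320 s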). The following applies: Recombinant KvBeta, NADPH fluorescence decrease slope, 10 min; at 10 µM; stronger effect = lower value.
For experiment [6], the target named is Muscarinic acetylcholine receptor M4 (Homo sapiens) (UniProt P08173). Put plainly: compounds altering M4/GIRK thallium flux, either direction, primary screen, M4 allosteric agonist project, cell-based, HEK293 M4/GIRK, BTC-AM (AID 625;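 active = fluorescence slope after compound addition differing from the mean of all tested samples at 99.7% confidence, mostly higher but some lower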;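 note: thallium influx through GIRK channels coupled to M4 in HEK293 cells with BTC-AM dye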). The conditions noted are these: at 10 µM, actives lie on both sides. In outline: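 Material – HEK293 cells with M4 receptor and GIRK channels · Buffer or medium – pH 7.3 thallium assay buffer · Doses – one dose, 10 µM final · Timing – cells overnight at 37 °C, BTC-AM loading 1 h, reads 2 min total · Measured by – kinetic fluorescence with BTC-AM dye · Controls – carbachol and DMSO controls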
Sequence of Muscarinic acetylcholine receptor M4 (Homo sapiens) (P08173 whole entry, looked up): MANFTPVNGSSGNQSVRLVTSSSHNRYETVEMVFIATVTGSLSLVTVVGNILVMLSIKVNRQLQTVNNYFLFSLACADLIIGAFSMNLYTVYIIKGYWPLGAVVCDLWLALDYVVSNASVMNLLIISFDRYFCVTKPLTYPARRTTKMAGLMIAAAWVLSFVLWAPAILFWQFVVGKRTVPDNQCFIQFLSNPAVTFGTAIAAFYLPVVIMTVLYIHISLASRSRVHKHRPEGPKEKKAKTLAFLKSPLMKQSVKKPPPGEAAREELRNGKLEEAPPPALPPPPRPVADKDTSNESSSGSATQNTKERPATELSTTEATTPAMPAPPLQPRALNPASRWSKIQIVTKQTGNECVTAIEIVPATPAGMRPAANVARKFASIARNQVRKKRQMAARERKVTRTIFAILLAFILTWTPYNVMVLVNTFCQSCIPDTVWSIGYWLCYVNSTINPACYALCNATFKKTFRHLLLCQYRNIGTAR

A short description of experiment [7]: inhibitors of Sendai virus-induced IRF3 signaling, primary screen, TLR/RLR signaling modifier project, cell-based, Sendai virus stimulus, luciferase, 10K MLSCN set (AID 602276;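 active = inhibition at or above 50% at 10 µM; inactive = inhibition below 50%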;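 note: firefly luciferase from ISG56 promoter only with Renilla not read in this screen; 0% = Sendai virus plus DMSO and 100% = medium plus DMSO without virus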). The following applies: HEK293 RL24 IRF3 luciferase reporter, at 10 µM, stronger effect = higher value. (In general: A reporter such as luciferase makes a cellular process visible.)
Experiment [8] can be described thus: inhibitors of poly I:C-induced TLR3 signaling, primary screen, cell-based, poly I:C stimulus, luciferase, 10K MLSCN set (AID 602277). The following applies: HEK293-TLR3 RL24 IRF3 luciferase reporter, at 10 µM, stronger effect = higher value.

Calls of active or inactive are those of the source.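 Rule for the calls, unless noted: active = inhibition of the reporter signal at or above 50%; inactive = inhibition below 50%.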

Sequence of Voltage-gated potassium channel subunit beta-2 (Rattus norvegicus) (P62483 whole entry, looked up): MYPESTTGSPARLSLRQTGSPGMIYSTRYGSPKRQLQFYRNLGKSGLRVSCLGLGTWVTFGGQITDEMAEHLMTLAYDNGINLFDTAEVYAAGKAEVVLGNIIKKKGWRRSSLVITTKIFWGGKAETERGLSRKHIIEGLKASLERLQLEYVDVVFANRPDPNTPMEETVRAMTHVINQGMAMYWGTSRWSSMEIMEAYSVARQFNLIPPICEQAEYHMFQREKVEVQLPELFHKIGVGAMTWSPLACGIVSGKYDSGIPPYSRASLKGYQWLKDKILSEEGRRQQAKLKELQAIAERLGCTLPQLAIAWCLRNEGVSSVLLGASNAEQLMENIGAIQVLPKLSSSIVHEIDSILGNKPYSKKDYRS

As for `CC(=O)OC(C(=O)NCc1ccco1)c1cccnc1` (centres undefined), the cell count in experiment [1] came to 609. For the same molecule, the inhibition (usually the relative decrease from the control value, in per cent) in experiment [1] was -36.2% (inactive); in experiment [3], -9.7% (inactive); in experiment [7] it was 13% (inactive); in experiment [8], 15.9% (inactive). Moreover, the inhibition of aggregation in experiment [2] is -14.7% (inactive). For the same molecule, the nuclei count in experiment [2] is 105%; in experiment [3] it was 135%. In addition, the fluorescence slope in experiment [4] is -0.553 (inactive); in experiment [6], 0.00644 (inactive). Also, the NADPH fluorescence slope in experiment [5] is -7.1e-05 (inactive).

For `CC1CC(C)CN(CCCNC(=O)COc2cc(=O)n(C)c3ccccc23)C1` (centres undefined), in experiment [1], the cell count was found to be 347. For the same molecule, the inhibition was 3.3% (inactive) in experiment [1], -10.4% (inactive) in experiment [3], 11.3% (inactive) in experiment [7] and 36.3% (inactive) in experiment [8]. Moreover, the inhibition of aggregation in experiment [2] is -17.3% (inactive). The results for the nuclei count in experiment [2] and in experiment [3] were 99% and 122%, respectively. Besides, the figures for the fluorescence slope in experiment [4] and in experiment [6] were -0.408 (inactive) and 0.00505 (inactive), respectively. Further, the NADPH fluorescence slope in experiment [5] is -7e-05 (inactive).

As for `CCc1c(C)nc(N)n2c(SCC(=O)N3CCCc4ccccc43)nnc12`, the cell count in experiment [1] turned out to be 503. For the same molecule, the inhibition is 14.6% (inactive) in experiment [1], -251% (inactive) in experiment [3], 20.9% (inactive) in experiment [7] and 31.4% (inactive) in experiment [8]. Besides, the inhibition of aggregation in experiment [2] was -13.3% (inactive). In addition, the nuclei count worked out at 123% in experiment [2] and 147% in experiment [3]. Further, the fluorescence slope is -0.454 (inactive) in experiment [4] and 0.00455 (inactive) in experiment [6]. The NADPH fluorescence slope in experiment [5] is -6.5e-05 (inactive).

As for `Cc1nnc(NC2CCCCC2)[nH]c1=O`, the cell count in experiment [1] amounted to 358. The inhibition is 5.3% (inactive) in experiment [1], -59.1% (inactive) in experiment [3], 12.6% (inactive) in experiment [7] and 14.5% (inactive) in experiment [8]. Besides, in experiment [2], the inhibition of aggregation was -1.6% (inactive). In addition, the nuclei count in experiment [2] is 103%; in experiment [3] it was 115%. Further, the fluorescence slope in experiment [4] was -0.592 (inactive); in experiment [6] it was 0.00733 (inactive). In addition, in experiment [5], the NADPH fluorescence slope is -3.6e-05 (inactive).

Turning to `Cc1cccc(-n2ncc(C#N)c2N)c1`, the cell count in experiment [1] came to 644. In addition, the inhibition in experiment [1] was -3% (inactive); in experiment [3], -44.1% (inactive); in experiment [7], 18% (inactive); in experiment [8] it was 12.7% (inactive). For the same molecule, the inhibition of aggregation in experiment [2] is 11.6% (inactive). Moreover, the nuclei count turned out to be 97% in experiment [2] and 144% in experiment [3]. Besides, the fluorescence slope in experiment [4] was -0.482 (inactive); in experiment [6], 0.00451 (inactive). For the same molecule, the NADPH fluorescence slope in experiment [5] is -2.8e-06 (inactive).

Consider `CCCCNC(=O)c1c(C)cc(=O)oc1C`, for which, in experiment [1], the cell count was determined as 541. The inhibition is -21.8% (inactive) in experiment [1], -29% (inactive) in experiment [3], 18.4% (inactive) in experiment [7] and 14% (inactive) in experiment [8]. Also, the inhibition of aggregation in experiment [2] was -12.9% (inactive). Also, the nuclei count in experiment [2] turned out to be 141%; in experiment [3], 106%. Besides, the values for the fluorescence slope in experiment [4] and in experiment [6] were -0.531 (inactive) and 0.0056 (inactive), respectively. Moreover, the NADPH fluorescence slope in experiment [5] was -2.1e-05 (inactive).

For `CCc1nc(N[C@@H](Cc2c[nH]c3ccccc23)C(=O)O)c2oc3ccccc3c2n1`, the cell count in experiment [1] stood at 570. Besides, the inhibition is -0.4% (inactive) in experiment [1], -59.6% (inactive) in experiment [3], 10.8% (inactive) in experiment [7] and 9.74% (inactive) in experiment [8]. In experiment [2], the inhibition of aggregation was -19.4% (inactive). The nuclei count in experiment [2] was determined as 101%; in experiment [3], 98.6%. In addition, the figures for the fluorescence slope in experiment [4] and in experiment [6] were -0.4 (inactive) and 0.00556 (inactive), respectively. In experiment [5], the NADPH fluorescence slope was 4.2e-05 (inactive).

Regarding `O=C1c2ccccc2-c2nc3ncnn3c(-c3ccccc3)c21`, the cell count in experiment [1] was found to be 377. The inhibition was -7.8% (inactive) in experiment [1], -6.8% (inactive) in experiment [3], -11.4% (inactive) in experiment [7] and 1.41% (inactive) in experiment [8]. In addition, the inhibition of aggregation in experiment [2] is -4.5% (inactive). Also, the nuclei count in experiment [2] was determined as 83.8%; in experiment [3], 107%. Moreover, the fluorescence slope in experiment [4] was -0.432 (inactive); in experiment [6], 0.00449 (inactive). For the same molecule, the NADPH fluorescence slope in experiment [5] is -0.000383 (inactive).

As for `C=CCN(CC=C)C(=O)CN1C(=O)c2ccccc2C1=O`, the cell count in experiment [1] was determined as 356. In addition, the inhibition is 0.2% (inactive) in experiment [1], -103% (inactive) in experiment [3], 19.9% (inactive) in experiment [7] and 22.1% (inactive) in experiment [8]. In addition, the inhibition of aggregation in experiment [2] was 27.5% (inactive). Further, the results for the nuclei count in experiment [2] and in experiment [3] were 83.2% and 117%, respectively. The fluorescence slope in experiment [4] is -0.572 (inactive); in experiment [6] it was 0.0065 (inactive). Further, in experiment [5], the NADPH fluorescence slope is -1.3e-05 (inactive).

For the molecule `CCn1c(=S)sc2nc(C)sc21`, in experiment [1], the cell count was found to be 266. Moreover, the inhibition in experiment [1] is 1.3% (inactive); in experiment [3], -38.4% (inactive); in experiment [7] it was 13.4% (inactive); in experiment [8], 15% (inactive). In addition, the inhibition of aggregation in experiment [2] was -4.4% (inactive). Moreover, the nuclei count in experiment [2] stood at 76.2%; in experiment [3], 124%. In addition, the fluorescence slope is -0.598 (inactive) in experiment [4] and 0.00458 (inactive) in experiment [6]. In addition, the NADPH fluorescence slope in experiment [5] is 3.2e-06 (inactive).

For the molecule `CCOc1ccc(OCc2cccc(C(=O)O)c2)cc1`, the cell count in experiment [1] stood at 600. The inhibition in experiment [1] was 3.8% (inactive); in experiment [3], -68% (inactive); in experiment [7], -46.2% (inactive); in experiment [8], -87.1% (inactive). Also, the inhibition of aggregation in experiment [2] is -11.5% (inactive). Further, the nuclei count in experiment [2] amounted to 112%; in experiment [3], 116%. Besides, the figures for the fluorescence slope in experiment [4] and in experiment [6] were -0.551 (inactive) and 0.00598 (inactive), respectively. Besides, the NADPH fluorescence slope in experiment [5] is -2.8e-05 (inactive).

Turning to `Cc1ccc(NC2=NC(c3ccccc3)n3c(nc(C)cc3=O)N2)cc1` (centres undefined), in experiment [1], the cell count worked out at 568. Further, the inhibition is -5.6% (inactive) in experiment [1], -13% (inactive) in experiment [3], 14.2% (inactive) in experiment [7] and 19.7% (inactive) in experiment [8]. The inhibition of aggregation in experiment [2] is -4.2% (inactive). Further, the nuclei count in experiment [2] is 89.6%; in experiment [3], 90.9%. Further, the fluorescence slope is -0.529 (inactive) in experiment [4] and 0.00472 (inactive) in experiment [6]. In experiment [5], the NADPH fluorescence slope was 3.4e-05 (inactive).

With `CCOC(=O)c1nnn(CC(=O)Nc2cccc(OC)c2)c1C(=O)OCC`, in experiment [1], the cell count turned out to be 395. Moreover, the inhibition in experiment [1] was 8% (inactive); in experiment [3], -10.7% (inactive); in experiment [7], 9.94% (inactive); in experiment [8] it was 14.1% (inactive). Moreover, the inhibition of aggregation in experiment [2] is 20.4% (inactive). Besides, the nuclei count in experiment [2] came out at 89%; in experiment [3], 106%. The fluorescence slope in experiment [4] is -0.416 (inactive); in experiment [6] it was 0.00731 (inactive). Moreover, the NADPH fluorescence slope in experiment [5] was -3.9e-05 (inactive).

For the molecule `C=CCn1c(COc2ccccc2F)nnc1SCC(=O)N1CC(=O)Nc2ccccc21`, the cell count in experiment [1] stood at 390. The inhibition is -23.5% (inactive) in experiment [1], 4% (inactive) in experiment [3], -13.7% (inactive) in experiment [7] and -13.8% (inactive) in experiment [8]. For the same molecule, the inhibition of aggregation in experiment [2] was 28% (inactive). For the same molecule, the nuclei count in experiment [2] came out at 100%; in experiment [3], 121%. For the same molecule, the fluorescence slope is -0.355 (inactive) in experiment [4] and 0.00612 (inactive) in experiment [6]. In experiment [5], the NADPH fluorescence slope is 2.1e-06 (inactive).

Values taken from PubChem BioAssay.
